Laboratory results reported in PubChem BioAssay AID1515 (The Scripps Research Institute Molecular Screening Center, 2009).
Hit rate of the full screen: of about 220,000 compounds, about 440 (0.2%) were called active. The sample holds actives, similar compounds and a random draw of the others, so the mix is not that of the screen.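 Rule for the calls: active = inhibition above the campaign mean of all tested compounds plus 3 SD (cut at about 14% in these data); inactive = the rest.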

Target: Serine hydrolase RBBP9 (Homo sapiens) (UniProt O75884)
Test: human RBBP9 inhibitors, primary screen, biochemical, fluorescence polarization, FP-Rh probe, HTS (AID 1515);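 note: plate controls were DMSO wells with RBBP9 for no effect and wells lacking RBBP9 protein for full effect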
Conditions: recombinant RBBP9, FP-Rh probe fluorescence polarization; at 7.94 µM; active compounds read high
Outline: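 System: RBBP9 protein | Quantity: 2.5 µM RBBP9 dispensing solution, before mixing | Reagent: FP-Rh probe, 375 nM dispensing solution | Timing: Enzyme-compound preincubation 30 min, then probe labeling 45 min, 25 °C | Measured by: Fluorescence polarization | Read-out: % inhibition | Replication: One well per compound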

Sequence of Serine hydrolase RBBP9 (Homo sapiens) (O75884 whole entry, looked up): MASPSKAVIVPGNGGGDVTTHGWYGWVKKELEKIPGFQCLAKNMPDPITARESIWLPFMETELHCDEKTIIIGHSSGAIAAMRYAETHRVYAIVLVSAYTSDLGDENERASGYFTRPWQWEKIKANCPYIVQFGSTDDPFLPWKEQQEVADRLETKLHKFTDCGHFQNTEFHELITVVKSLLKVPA

inhibition, inactive:
CC(C)n1c(=S)[nH]c2cc(C(F)(F)F)ccc21 -5.5%
COc1ccc([C@H]2[C@H](C(C)=O)N3N=Cc4ccccc4C3C23C(=O)OC(C)(C)OC3=O)cc1 (stereo partly drawn) 0.49%
CC(C)NC(=O)C(=O)NCCCOC(C)C -0.43%
O=C1CN(C(=O)CN2C(=O)NC3(CCCCC3)C2=O)c2ccccc2N1 -4.87%
CCOC(=O)C1=C(N)N2C(=O)C(C)SC2=C(C(=O)OCC)C1c1cc(OC)c(OC)c(OC)c1 (stereo not drawn) 4.66%
COc1ccc(NC(=O)Nc2ccc3nsnc3c2)cc1 -1.59%
CCOC(=O)C1=C(CC)OC(N)=C(C#N)C1c1ccc(F)cc1F (stereo not drawn) -1.24%
CCN(CC)C(=O)Oc1ccc(OC(=O)N(CC)CC)cc1 3.51%
COc1ccc(/C=N/NC(=O)c2ccccc2)cc1OS(=O)(=O)c1ccccc1 -7.38%
O=C(NCC1CCCO1)C1CCN(C2CCN(C(=O)C3CCCCC3)CC2)CC1 (stereo not drawn) -1.77%
Cc1cc([N+](=O)[O-])nn1CCCC(=O)Nc1cccnc1Cl -5.84%
CC(NCc1nc2ccccc2n1C)C12CC3CC(CC(C3)C1)C2 (stereo not drawn) 1.94%
CCOc1ccc(N2C(=O)CN(c3cccc4ccccc34)C2=S)cc1 -4%
CS(=O)(=O)c1ccc(Cl)c(NC(=O)Nc2ccccc2)c1 -8.09%
Cc1cc(C#N)c(SCC(N)=O)nc1-c1ccc(F)cc1 -8.75%
CC(C)N(Cc1nc(-c2ccc3c(c2)OCO3)no1)CC1CCC(=O)N1 (stereo not drawn) -10.1%
CN1CCN(CC(=O)Nc2cccc([N+](=O)[O-])c2)CC1 7.61%
COc1cccc(NCCC(=O)c2cccc([N+](=O)[O-])c2)c1 -8.98%
CCC(C)c1ccc(NC(=S)NCc2ccccn2)cc1 (stereo not drawn) -8.32%
Nc1nnc(SCC(=O)OCc2ccc(Cl)c(Cl)c2)s1 -1.35%
CC(C)c1ccc(Nc2nnc(SCC(=O)c3nnc(-c4ccccc4)o3)s2)cc1 -10.9%
O=C(c1ccc(F)cc1)N1CCC(n2nnc3ccccc32)CC1 1.82%
COc1cccc(-n2nc(C(=O)N3CCN(Cc4ccccc4)CC3)c3ccccc3c2=O)c1 -0.83%
CCOC(=O)NN1C(=O)c2ccccc2NC1c1ccccc1O (stereo not drawn) 0.52%
COc1cc(/C=N/NC(=O)c2ccccc2)ccc1OS(=O)(=O)c1ccccc1 -11.2%
Oc1c(C(c2cccs2)N2CCN(c3ccc(F)cc3)CC2)sc2ncnn12 (stereo not drawn) -6.82%
O=C(N/N=C/c1c(Cl)[nH]c2ccccc12)c1sc2ccccc2c1Cl -18.2%
COc1cc(/C=C2/C(=O)ON=C2C)ccc1OCc1ccccc1F -7%
O=[N+]([O-])c1ccc(N2CCN(c3ccc(O)cc3)CC2)c(Cl)c1 -8.4%
Oc1ccc(N=Cc2c(O)ccc3ccccc23)cc1 5.11%
O=C(O)CCS(=O)(=O)c1ccc(-c2ccccc2)cc1 -1.5%
Cc1c(NC(=O)CN2C(=O)C(=O)N(Cc3ccccc3)C2=O)c(=O)n(-c2ccccc2)n1C -6.97%
Cc1ccc(Sc2ccncc2S(N)(=O)=O)cc1 -3.25%
CC(C)c1ccc(NC(=S)NNc2ccc(Cl)c(C(=O)O)c2)cc1 -0.79%
CN(/C(=N/S(=O)(=O)c1cccs1)c1ccccc1)c1ccc(O)cc1 -5.39%
O=C(CSc1nc2ccccc2s1)Nc1ccc(C(=O)O)cc1 -5.16%
COc1ccc(/C=C(\C#N)C(=O)ONC2=NCCCCC2)cc1 -9.38%
COc1ccc(OC)c(NC(=S)N2CCc3ccccc3C2)c1 1.81%
O=C(CNc1ccc(F)cc1F)NC(=O)NCc1ccco1 5.92%
Cc1cc(NC(=O)CSc2nccn2-c2ccc([N+](=O)[O-])cc2)no1 -5.53%
CC(=O)c1ccc(NC(=O)c2ccc3c(Cl)c4c(nc3c2)CCCC4)cc1 -3.32%
Cc1c(NC(=O)CCC2CCCCC2)cc(C(=O)N2CCOCC2)cc1[N+](=O)[O-] 7.08%
Cc1ccc(C(=O)COC(=O)CCN2C(=O)C3C4CC(C(Br)C4Br)C3C2=O)cc1 (stereo not drawn) -2.32%
CCCCCc1nnc(NC(=O)c2ccc(=O)n(C)n2)s1 -7.4%
Cc1ccc(C(O)P(=O)(OC(C)C)c2ccc(N(C)C)cc2)cc1 (stereo not drawn) -1.11%
CSc1sc(C(=O)NNC(=O)c2ccc(Cl)cc2)c2c1C=CCC2 -0.01%
COc1cc(NC(=S)NCc2ccc(S(N)(=O)=O)cc2)cc(OC)c1 1.34%
CC(=O)Nc1nc(C)c(-c2csc(Nc3ccc(S(N)(=O)=O)cc3)n2)s1 -4.68%
CSc1ccc(S(=O)(=O)NC2CCCCC2)cc1 0.08%
CCOC(=O)CCCNC(=O)COC(=O)/C=C/c1ccc2c(c1)OCO2 6.07%
CC(=O)NC1C(Oc2ccc(C=O)cc2)OC(COC(C)=O)C(OC(C)=O)C1OC(C)=O (stereo not drawn) -10.2%
Cn1c(CSCC(=O)Nc2ccccc2)nnc1SCc1ccccc1 1.33%
CCS(=O)(=O)c1ccc(O)c(NC(=O)COc2ccc(Cl)cc2)c1 -5.54%
O=c1nc(N/N=C/c2ccco2)cn[nH]1 -3.99%
Cc1ccc(C)c(Cn2cnc3c(oc4ccccc43)c2=O)c1 -1.77%
CCOc1ccc2nc(NCCNC(=O)C(C)(C)C)c(C)cc2c1 -3.3%

inhibition, active:
COc1cccc(NC(=O)c2ccc3c(SCC(=O)O)c4c(nc3c2)CCCC4)c1 14.3%
CC1=NOC(=O)/C1=C\c1ccccc1 15.4%
COc1ccc2c(c1)C(C)=CC(C)(C)N2C(=O)Nc1ccccc1 14.3%
Cc1ccc(NC(=O)CN2CCC(C(N)=O)CC2)cc1[N+](=O)[O-] 28.6%
COc1ccc(NS(=O)(=O)c2cc(NC(=O)CC(=O)c3ccc([N+](=O)[O-])cc3)ccc2C)cc1 28.9%
Cn1sc(=O)c2cc(S(=O)(=O)NC3CC3)ccc21 33.3%
COCCNC(=O)Nc1ccc2nc(-c3ccco3)c(-c3ccco3)nc2c1 17.9%
